Tests used:
[1] = tested on: Plasmodium falciparum; assay: Antiplasmodial activity against Plasmodium falciparum Dd2 assessed as growth inhibition after 72 hrs by SYBR Green I dye based assay; type: functional, organism-based; details: Dd2, 72 h
Method in brief: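 Ring-stage parasite cultures at 1% hematocrit and 1% parasitemia, grown 72 h at 37 °C with increasing drug concentrations under 5.05% CO2/4.93% O2/90.2% N2. Viability read by DNA quantitation with SYBR Green I in lysis buffer (0.4 µL dye per mL lysis buffer). IC50 from nonlinear regression curve fitting.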

[2] = tested on: A2780; assay: Antiproliferative activity against human A2780 cells after […] by Alamar Blue assay; type: functional, cell-based
[3] = tested on: A2058; assay: Selectivity ratio of IC50 for human A2780 cells to IC50 for human A2058 cells; type: functional
[4] = tested on: A2058; assay: Antiproliferative activity against human A2058 cells after 96 hrs by CellTitre-Glo luminescent assay; type: functional, cell-based; details: A2058, 96 h
[5] = Antiproliferative activity against human H522-T1 cells after 96 hrs by CellTitre-Glo luminescent assay; type: functional, cell-based; details: H522-T1, 96 h

`Cn1c(=O)/c(=C/c2ccccc2)[nH]c(=O)/c1=C/c1ccccc1` gave an IC50 [1] of 6570 nM.

With `CC[C@H]1C[C@@H]2CC[C@@H](O2)[C@@H](C)C(=O)O[C@H](C)C[C@H]2CC[C@H](O2)[C@H](C)C(=O)O[C@@H](CC)C[C@@H]2CC[C@@H](O2)[C@@H](C)C(=O)O[C@H](C)C[C@H]2CC[C@H](O2)[C@H](C)C(=O)O1` [DINACTIN] the IC50 [2] was 260 nM, the “Ratio IC50” value [3] was 13 and the IC50 [4] was 20 nM. The IC50 [5] was 10 nM.

In the case of `CC[C@H]1C[C@@H]2CC[C@@H](O2)[C@@H](C)C(=O)O[C@H](C)C[C@H]2CC[C@H](O2)[C@H](C)C(=O)O[C@@H](C)C[C@@H]2CC[C@@H](O2)[C@@H](C)C(=O)O[C@H](C)C[C@H]2CC[C@H](O2)[C@H](C)C(=O)O1` [MONACTIN], the IC50 [2] is reported as 130 nM, the “Ratio IC50” value [3] is reported as 6.5 and the IC50 [4] is reported as 20 nM. It also gave an IC50 [5] of 10 nM.

`C[C@@H]1C[C@H]2CC[C@H](O2)[C@H](C)C(=O)O[C@@H](C)C[C@@H]2CC[C@@H](O2)[C@@H](C)C(=O)O[C@H](C)C[C@H]2CC[C@@H](O2)[C@H](C)C(=O)O[C@@H](C)C[C@@H]2CC[C@@H](O2)[C@@H](C)C(=O)O1` [NONACTIN] showed an IC50 [2] of 160 nM, an IC50 [4] of 260 nM and an IC50 [5] of 190 nM.

Compound `C=C1NC(=O)[C@H]([C@H](C)OC)N(C)C1=O` has an IC50 [1] of 50000 nM.
